Source: PMC9054024 (Science Advances, 2022)
Each block holds one molecule with its values, some of them ahead of it. Ends that are not written are not given here. * marks the point of attachment. Biotin = O=C1N[C@H]2[C@H](CS[C@H]2CCCCC(=O)*)N1

Columns and labels:
HCT116 and Colo320 cells = assay: Viability assay; assay type: cell-based, human; details: 48 hours; for effect of addition of cholesterol on viability: 20 μM compound ± cholesterol 20 μM; for cell viability compared to vehicle controls: 20 μM
How it was run: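 HCT116 and Colo320 cells were treated 48 h with the indicated agents at 20 μM, including water-soluble cholesterol, alone or combined. Viability was measured by CellTiter-Glo luminescence in triplicate and expressed relative to vehicle-treated cells.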

β-catenin/BCL9 complexes = molecular target: T1, β-catenin/BCL9 complexes (Homo sapiens, UniProt P35222); assay: BCL9 Co-IP assay in Colo320 and HCT116 cells; assay type: cell-based; details: Colo320 and HCT116, 16 hours
T1 sequence (P35222 2-781 limits assumed): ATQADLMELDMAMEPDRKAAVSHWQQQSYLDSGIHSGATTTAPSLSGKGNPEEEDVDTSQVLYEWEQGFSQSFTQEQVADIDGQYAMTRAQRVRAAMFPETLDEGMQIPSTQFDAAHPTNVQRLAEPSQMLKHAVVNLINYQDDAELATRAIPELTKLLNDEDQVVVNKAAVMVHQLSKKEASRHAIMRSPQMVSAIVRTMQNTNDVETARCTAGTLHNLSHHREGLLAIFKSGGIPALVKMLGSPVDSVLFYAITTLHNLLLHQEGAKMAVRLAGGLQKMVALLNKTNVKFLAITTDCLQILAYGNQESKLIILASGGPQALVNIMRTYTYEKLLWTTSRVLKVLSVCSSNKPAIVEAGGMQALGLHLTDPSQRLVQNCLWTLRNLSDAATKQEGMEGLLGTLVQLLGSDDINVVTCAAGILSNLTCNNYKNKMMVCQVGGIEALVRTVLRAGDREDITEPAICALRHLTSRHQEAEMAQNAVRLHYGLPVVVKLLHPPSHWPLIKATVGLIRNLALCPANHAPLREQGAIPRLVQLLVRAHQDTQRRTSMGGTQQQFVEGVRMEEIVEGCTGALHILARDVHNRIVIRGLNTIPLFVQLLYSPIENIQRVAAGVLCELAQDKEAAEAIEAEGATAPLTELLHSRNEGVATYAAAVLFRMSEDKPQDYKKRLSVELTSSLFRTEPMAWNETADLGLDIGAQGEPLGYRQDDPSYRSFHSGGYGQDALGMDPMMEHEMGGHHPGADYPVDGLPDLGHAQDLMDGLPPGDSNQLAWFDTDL
How it was run: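 Colo320 and HCT116 cells (with 4T1) were treated for 16 h with DMSO vehicle or 1, 10 or 20 μM compound. Nuclei were isolated and digested with hypotonic and digestion buffers, and nuclear protein was quantified by Bradford. 800 μg nuclear extract was immunoprecipitated overnight at 4°C with 3.5 μg anti-BCL9, with normal rabbit IgG as negative control, then immunoblotted.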

HCT116 cells = assay: Fluorescent staining of lipids and cholesterol in HCT116 cells; assay type: cell-based, human; details: treated for 24 and 48 hours
How it was run: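 HCT116 cells in glass-bottomed dishes treated with vehicle or 20 μM compound for 4, 8, 24 and 48 h. Fixed in 4% paraformaldehyde, stained with 2 μM BODIPY 493/503 for 15 min plus DAPI (1 μg/ml). Cholesterol stained with a filipin III kit. For localisation at 48 h, filipin was combined with anti-SERCA-ATPase (ER) or LipidSpot (lipid droplets). Imaged with a ×40 dry objective.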

[1] = test system: Wnt transcriptional activity; assay: Dual-luciferase Wnt reporter assay in Colo320 and HCT116 cells; assay type: cell-based, human; details: 16 hours, versus vehicle
How it was run: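 Stable reporter cells came from lentiviral transduction: firefly luciferase under a 7XTCF promoter and Renilla luciferase under an EF1alpha promoter. 30,000 cells/well were treated 16 h with DMSO vehicle or increasing compound concentrations. Firefly and Renilla signals were read by Dual-Glo, in triplicate.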

AXIN2, CD44, PARP, ABC = assay: Immunoblots of β-catenin–dependent cell lines Colo320 and HCT116; assay type: cell-based, human; details: Colo320 and HCT116, 24 and 48 hours
How it was run: (§1)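 HCT116 (McCoy's), Colo320 (RPMI 1640) and RKO (DMEM) were grown with 10% FBS at 37°C, 5% CO2, with DMSO as vehicle. Membranes were probed overnight at 4°C with primary antibodies in blocking buffer, then HRP secondary, and detected by chemiluminescence. Densitometry was normalized to actin.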

AXIN2, CD44, PARP = assay: Immunoblots of β-catenin–independent cell line RKO; assay type: cell-based, human; details: RKO cells
How it was run: as §1

[2] = test system: Wnt target genes AXIN2 and CD44; assay: RT-qPCR of Wnt target genes in Colo320 and HCT116 cells; assay type: cell-based, human; details: 10 or 20 μM for 6, 24, and 48 hours
How it was run: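 Colo320 and HCT116 cells treated with DMSO vehicle or 10 or 20 μM compound for 6, 24 and 48 h. Total RNA isolated with TRIzol, reverse-transcribed, and SYBR Green qPCR run. Expression normalised to B2M and PMM1 or GAPDH by the ΔΔCT method.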

[3] = molecular target: T2, β-catenin complexes with E-cadherin (Homo sapiens, UniProt P35222); assay: β-catenin Co-IP assay in DLD-1 cells; assay type: cell-based
T2 sequence (P35222 2-781 limits assumed): T1 sequence (P35222 2-781 limits assumed)
T2 sequence (P12830 155-882 partner): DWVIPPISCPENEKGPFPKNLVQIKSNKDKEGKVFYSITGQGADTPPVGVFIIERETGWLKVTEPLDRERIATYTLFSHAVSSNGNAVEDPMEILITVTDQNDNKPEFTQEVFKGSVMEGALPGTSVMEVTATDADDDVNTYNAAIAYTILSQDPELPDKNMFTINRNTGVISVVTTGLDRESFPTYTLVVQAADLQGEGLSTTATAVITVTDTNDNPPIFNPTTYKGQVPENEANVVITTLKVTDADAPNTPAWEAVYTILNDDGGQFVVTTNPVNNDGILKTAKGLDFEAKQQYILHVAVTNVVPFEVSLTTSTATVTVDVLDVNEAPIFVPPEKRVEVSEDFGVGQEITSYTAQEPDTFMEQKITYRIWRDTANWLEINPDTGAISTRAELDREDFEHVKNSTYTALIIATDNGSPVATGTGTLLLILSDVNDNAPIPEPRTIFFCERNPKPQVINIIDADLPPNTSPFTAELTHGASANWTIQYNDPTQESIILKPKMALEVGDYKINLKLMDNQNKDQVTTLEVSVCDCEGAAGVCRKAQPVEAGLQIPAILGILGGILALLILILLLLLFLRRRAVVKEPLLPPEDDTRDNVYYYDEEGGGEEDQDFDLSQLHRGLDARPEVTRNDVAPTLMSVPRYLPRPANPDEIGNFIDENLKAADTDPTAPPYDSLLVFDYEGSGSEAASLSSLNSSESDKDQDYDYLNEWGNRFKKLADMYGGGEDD
How it was run: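 DLD-1 cells treated 16 h with DMSO vehicle or 1, 10 or 20 μM compound, then lysed in whole-cell lysis buffer. 800 μg extract incubated with 3.5 μg anti-β-catenin, with normal rabbit IgG as negative control. Protein G magnetic beads added for 1 h at 4°C, washed four times (150 mM NaCl) and eluted in reducing buffer. 2% input included. Immunoblotting used chemiluminescence and actin-normalised densitometry.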

Colo320 and HCT116 cells = assay: Proliferation assay, β-catenin–dependent cell lines; assay type: cell-based, human; details: 5, 10, or 20 μM; 24, 48, 72, and 96 hours
How it was run: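 Colo320, HCT116 and RKO cells were seeded in triplicate at 3000 cells/well and treated with DMSO vehicle or 5, 10 or 20 μM compound. Proliferation was measured by CellTiter-Glo 2.0 luminescence, relative to the respective baseline readings.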

[4] = molecular target: human CTNNB1 region 141-305 (short protein) (human) (UniProt P35222); assay: ITC
[5] = molecular target: T3, full-length recombinant β-catenin (1 to 781 amino acids, 88 kDa) (human, UniProt P35222 1-781); assay: AlphaScreen or HTRF
T3 sequence: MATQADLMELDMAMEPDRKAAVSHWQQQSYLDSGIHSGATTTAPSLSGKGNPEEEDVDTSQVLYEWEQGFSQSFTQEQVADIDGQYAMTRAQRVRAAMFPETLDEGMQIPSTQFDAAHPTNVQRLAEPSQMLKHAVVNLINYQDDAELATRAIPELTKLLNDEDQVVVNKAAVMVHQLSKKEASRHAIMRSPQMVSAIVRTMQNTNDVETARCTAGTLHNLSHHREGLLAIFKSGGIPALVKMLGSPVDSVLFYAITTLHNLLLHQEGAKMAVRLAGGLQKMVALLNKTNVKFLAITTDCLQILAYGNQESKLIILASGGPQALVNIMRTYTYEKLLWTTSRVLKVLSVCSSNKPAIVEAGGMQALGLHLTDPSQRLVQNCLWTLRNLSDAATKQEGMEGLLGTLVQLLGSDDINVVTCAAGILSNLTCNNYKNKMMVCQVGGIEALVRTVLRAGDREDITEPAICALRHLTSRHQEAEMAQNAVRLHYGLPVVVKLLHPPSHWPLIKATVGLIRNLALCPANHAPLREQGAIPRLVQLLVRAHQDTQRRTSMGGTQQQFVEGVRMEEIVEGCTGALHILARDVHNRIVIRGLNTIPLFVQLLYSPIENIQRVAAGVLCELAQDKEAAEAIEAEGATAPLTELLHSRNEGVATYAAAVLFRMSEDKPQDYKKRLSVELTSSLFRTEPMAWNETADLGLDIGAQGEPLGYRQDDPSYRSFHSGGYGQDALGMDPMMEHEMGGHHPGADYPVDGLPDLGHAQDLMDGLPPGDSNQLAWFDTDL

Molecule: CC(C)c1cc(C(C)C)c(CC(=O)NS(=O)(=O)Oc2c(C(C)C)cccc2C(C)C)c(C(C)C)c1 [avasimibe]
effect of addition of cholesterol on viability (HCT116 and Colo320 cells): did not affect the viability | cell viability compared to vehicle controls (HCT116 and Colo320 cells): significantly reduced cell viability

Molecule: CC[C@H](C)C(=O)O[C@H]1C[C@@H](C)C=C2C=C[C@H](C)[C@H](CC[C@@H]3C[C@@H](O)CC(=O)O3)[C@H]21 [lovastatin]
effect of addition of cholesterol on viability (HCT116 and Colo320 cells): did not affect the viability | cell viability compared to vehicle controls (HCT116 and Colo320 cells): significantly reduced cell viability

Molecule: CCN(CC)CCO[C@H]1CC[C@@]2(C)C(=CC[C@@H]3[C@@H]2CC[C@]2(C)C(=O)CC[C@@H]32)C1.Cl [U-18666A]
intracellular lipids (BODIPY) (HCT116 cells): substantial intracellular lipid accumulation

Molecule: O=C1[C@H](Cc2ccc(O)cc2)N2C(=O)CCN(C(=O)NCc3ccccc3)[C@H]2CN1Cc1cccc2ccccc12 [ICG-001, reference compound]
cell viability compared to vehicle controls (HCT116 and Colo320 cells): significantly reduced cell viability | inhibition of Wnt signaling (firefly/renilla luciferase ratio) [1]: significantly inhibited Wnt signaling

Continued, in another order:

concentration inhibiting β-catenin/BCL9 complexes in Co-IP (β-catenin/BCL9 complexes): 20 µM
Molecule: COc1ccc(C)cc1CN1CCC(c2cc3ncccc3cn2)CC1 [C-3]

PARP cleavage (AXIN2, CD44, PARP): minor PARP cleavage at 10 and 20 μM | concentration inhibiting β-catenin/BCL9 complexes in Co-IP (β-catenin/BCL9 complexes): 1 µM
Molecule: O=C(Nc1ccccc1Oc1nc2ccccc2n2cnnc12)c1cccs1 [C-2]
PARP cleavage (AXIN2, CD44, PARP, ABC): increased the cleavage of poly(adenosine diphosphate–ribose) polymerase (PARP) | abundance of active β-catenin (ABC) (AXIN2, CD44, PARP, ABC): decreased abundance of “active” dephosphorylated β-catenin | protein expression of AXIN2 and CD44 (AXIN2, CD44, PARP, ABC): significantly decreased the protein expression of AXIN2 and CD44 | expression of AXIN2 or CD44 protein (AXIN2, CD44, PARP): did not affect their expression of AXIN2 or CD44 protein | expression of AXIN2 and CD44 mRNAs [2]: significantly inhibited the expression of AXIN2 and CD44 mRNAs | disruption of β-catenin complexes with E-cadherin [3]: Neither compound disrupted the ability of β-catenin to form complexes with E-cadherin | proliferation (Colo320 and HCT116 cells): significantly reduced the proliferation | inhibition of Wnt signaling (firefly/renilla luciferase ratio) [1]: significantly inhibited Wnt signaling

Kd [4]: 2740 nM
Molecule: nonbiotinylated BCL9-HD2 peptide

binding result [5]: binds
Molecule: Biotin-LSQEQLEHRERSLQTLRDIQRM [N-terminal biotinylated BCL9-HD2 peptide]
